# Assay results from ChEMBL document CHEMBL4689842, “EUbOPEN Chemogenomics Library wave 1” (2021).
# Several values for one entry are separate records, joined by “and”; a condition that tells them apart may be missing. Equal entries are not always repeated.
# System: HEK-293T
# Assay: Multiplex assay against HEK293T;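 as to Population Tubulin-Different-Phenotype (%): share of the cells with healthy nuclei that show this phenotype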
# Assay type: toxicity, cell-based
# Conditions: human
# Procedure, shortened: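 With compound added, live cells were imaged on a CQ1 microscope at 37°C and 5% CO2; staining with Hoechst33342, BioTracker Green Microtubule Cytoskeleton Dye, MitoTracker Red and Annexin V Alexa Fluor 680 had been done at seeding. The CellPathfinder machine-learning gating scheme split cells into Hoechst high-intensity objects or normal cells, normal cells into healthy, pyknosed or fragmented nuclei, and pyknosed cells into mitotic or apoptotic. The tubulin, mitochondrial-mass and membrane-permeability phenotypes are per cents of healthy-nucleus cells.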
# [1] = 12 h, 1 µM, compound concentration 1 uM, replicate 1
# [2] = 12 h, 1 µM, compound concentration 1 uM, replicate 2
# [3] = 12 h, 10 µM, compound concentration 10 uM, replicate 1
# [4] = 12 h, 10 µM, compound concentration 10 uM, replicate 2
# [5] = 24 h, 1 µM, compound concentration 1 uM, replicate 1
# [6] = 24 h, 1 µM, compound concentration 1 uM, replicate 2
# [7] = 24 h, 10 µM, compound concentration 10 uM, replicate 1
# [8] = 24 h, 10 µM, compound concentration 10 uM, replicate 2
# [9] = 48 h, 1 µM, compound concentration 1 uM, replicate 1
# [10] = 48 h, 1 µM, compound concentration 1 uM, replicate 2
# [11] = 48 h, 10 µM, compound concentration 10 uM, replicate 1
# [12] = 48 h, 10 µM, compound concentration 10 uM, replicate 2
smiles,measurement,setting,value
Cc1ccc2c(c1)c1c(n2CCc2ccc(C)nc2)CCN(C)C1 [LATREPIRDINE],Population Apoptotic (%),[1],65%
same,Population Fragmented Nuclei (%),[1],9%
same,Population Healthy Nuclei (%),[1],39%
same,Population Hoechst High Intensity Objects (%),[1],14%
same,Population Membrane Permeable-Phenotype (%),[1],0%
same,Population Mitochondria Different-Phenotype (%),[1],97%
same,Population Mitotic Cells (%),[1],34%
same,Population Normal (%),[1],85%
same,Population Pyknosed Nuclei (%),[1],51%
same,Population Tubulin-Different-Phenotype (%),[1],85%
same,Total Cell Count,[1],246
same,Population Apoptotic (%),[2],28%
same,Population Fragmented Nuclei (%),[2],6%
same,Population Healthy Nuclei (%),[2],38%
same,Population Hoechst High Intensity Objects (%),[2],2%
same,Population Membrane Permeable-Phenotype (%),[2],7%
same,Population Mitochondria Different-Phenotype (%),[2],64%
same,Population Mitotic Cells (%),[2],71%
same,Population Normal (%),[2],97%
same,Population Pyknosed Nuclei (%),[2],54%
same,Population Tubulin-Different-Phenotype (%),[2],39%
same,Total Cell Count,[2],209
same,Population Apoptotic (%),[3],89%
same,Population Fragmented Nuclei (%),[3],30%
same,Population Healthy Nuclei (%),[3],12%
same,Population Hoechst High Intensity Objects (%),[3],24%
same,Population Membrane Permeable-Phenotype (%),[3],8%
same,Population Mitochondria Different-Phenotype (%),[3],95%
same,Population Mitotic Cells (%),[3],10%
same,Population Normal (%),[3],75%
same,Population Pyknosed Nuclei (%),[3],57%
same,Population Tubulin-Different-Phenotype (%),[3],91%
same,Total Cell Count,[3],251
same,Population Apoptotic (%),[4],91%
same,Population Fragmented Nuclei (%),[4],5%
same,Population Healthy Nuclei (%),[4],13%
same,Population Hoechst High Intensity Objects (%),[4],4%
same,Population Mitochondria Different-Phenotype (%),[4],96%
same,Population Mitotic Cells (%),[4],8%
same,Population Normal (%),[4],95%
same,Population Pyknosed Nuclei (%),[4],80%
same,Population Tubulin-Different-Phenotype (%),[4],96%
same,Total Cell Count,[4],194
same,Population Apoptotic (%),[5],55%
same,Population Fragmented Nuclei (%),[5],7%
same,Population Healthy Nuclei (%),[5],42%
same,Population Hoechst High Intensity Objects (%),[5],14%
same,Population Membrane Permeable-Phenotype (%),[5],1%
same,Population Mitochondria Different-Phenotype (%),[5],96%
same,Population Mitotic Cells (%),[5],44%
same,Population Normal (%),[5],85%
same,Population Pyknosed Nuclei (%),[5],50%
same,Population Tubulin-Different-Phenotype (%),[5],87%
same,Total Cell Count,[5],276
same,Population Apoptotic (%),[6],29%
same,Population Fragmented Nuclei (%),[6],5%
same,Population Healthy Nuclei (%),[6],55%
same,Population Hoechst High Intensity Objects (%),[6],4%
same,Population Membrane Permeable-Phenotype (%),[6],11%
same,Population Mitochondria Different-Phenotype (%),[6],55%
same,Population Mitotic Cells (%),[6],70%
same,Population Normal (%),[6],95%
same,Population Pyknosed Nuclei (%),[6],39%
same,Population Tubulin-Different-Phenotype (%),[6],47%
same,Total Cell Count,[6],271
same,Population Apoptotic (%),[7],90%
same,Population Fragmented Nuclei (%),[7],35%
same,Population Healthy Nuclei (%),[7],16%
same,Population Hoechst High Intensity Objects (%),[7],24%
same,Population Membrane Permeable-Phenotype (%),[7],6%
same,Population Mitochondria Different-Phenotype (%),[7],96%
same,Population Mitotic Cells (%),[7],9%
same,Population Normal (%),[7],75%
same,Population Pyknosed Nuclei (%),[7],47%
same,Population Tubulin-Different-Phenotype (%),[7],93%
same,Total Cell Count,[7],242
same,Population Apoptotic (%),[8],93%
same,Population Fragmented Nuclei (%),[8],5%
same,Population Hoechst High Intensity Objects (%),[8],6%
same,Population Membrane Permeable-Phenotype (%),[8],2%
same,Population Mitochondria Different-Phenotype (%),[8],97%
same,Population Mitotic Cells (%),[8],6%
same,Population Normal (%),[8],93%
same,Population Pyknosed Nuclei (%),[8],77%
same,Population Tubulin-Different-Phenotype (%),[8],94%
same,Total Cell Count,[8],220
same,Population Apoptotic (%),[9],59%
same,Population Fragmented Nuclei (%),[9],11%
same,Population Healthy Nuclei (%),[9],61%
same,Population Hoechst High Intensity Objects (%),[9],10%
same,Population Membrane Permeable-Phenotype (%),[9],2%
same,Population Mitochondria Different-Phenotype (%),[9],62%
same,Population Mitotic Cells (%),[9],40%
same,Population Normal (%),[9],89%
same,Population Pyknosed Nuclei (%),[9],27%
same,Population Tubulin-Different-Phenotype (%),[9],67%
same,Total Cell Count,[9],332
same,Population Apoptotic (%),[10],32%
same,Population Fragmented Nuclei (%),[10],6%
same,Population Healthy Nuclei (%),[10],77%
same,Population Hoechst High Intensity Objects (%),[10],3%
same,Population Membrane Permeable-Phenotype (%),[10],8%
same,Population Mitochondria Different-Phenotype (%),[10],23%
same,Population Mitotic Cells (%),[10],67%
same,Population Normal (%),[10],96%
same,Population Pyknosed Nuclei (%),[10],16%
same,Population Tubulin-Different-Phenotype (%),[10],40%
same,Total Cell Count,[10],413
same,Population Apoptotic (%),[11],86%
same,Population Fragmented Nuclei (%),[11],41%
same,Population Healthy Nuclei (%),[11],21%
same,Population Hoechst High Intensity Objects (%),[11],24%
same,Population Mitotic Cells (%),[11],13%
same,Population Normal (%),[11],75%
same,Population Pyknosed Nuclei (%),[11],37%
same,Population Tubulin-Different-Phenotype (%),[11],94%
same,Total Cell Count,[11],246
same,Population Apoptotic (%),[12],87%
same,Population Fragmented Nuclei (%),[12],2%
same,Population Healthy Nuclei (%),[12],42%
same,Population Hoechst High Intensity Objects (%),[12],13%
same,Population Membrane Permeable-Phenotype (%),[12],2%
same,Population Mitochondria Different-Phenotype (%),[12],97%
same,Population Mitotic Cells (%),[12],12%
same,Population Normal (%),[12],86%
same,Population Pyknosed Nuclei (%),[12],55%
same,Population Tubulin-Different-Phenotype (%),[12],90%
same,Total Cell Count,[12],198
C[C@]1(O)C[C@@H](c2nc(-c3ccc4ccc(-c5ccccc5)nc4c3)c3c(N)nccn32)C1 [LINSITINIB],Population Apoptotic (%),[1],31% and 29%
same,Population Fragmented Nuclei (%),[1],19% and 26%
same,Population Healthy Nuclei (%),[1],45% and 44%
same,Population Hoechst High Intensity Objects (%),[1],33% and 19%
same,Population Membrane Permeable-Phenotype (%),[1],11% and 4%
same,Population Mitochondria Different-Phenotype (%),[1],17% and 6%
same,Population Mitotic Cells (%),[1],68% and 70%
same,Population Normal (%),[1],66% and 80%
same,Population Pyknosed Nuclei (%),[1],35% and 28%
same,Total Cell Count,[1],588 and 493
same,Population Apoptotic (%),[2],18% and 11%
same,Population Fragmented Nuclei (%),[2],4% and 8%
same,Population Healthy Nuclei (%),[2],83% and 86%
same,Population Hoechst High Intensity Objects (%),[2],14% and 5%
same,Population Membrane Permeable-Phenotype (%),[2],5% and 1%
same,Population Mitotic Cells (%),[2],81% and 88%
same,Population Normal (%),[2],85% and 94%
same,Population Pyknosed Nuclei (%),[2],11% and 4%
same,Total Cell Count,[2],891 and 1486
same,Population Apoptotic (%),[5],31% and 26%
same,Population Fragmented Nuclei (%),[5],22% and 26%
same,Population Healthy Nuclei (%),[5],53% and 56%
same,Population Hoechst High Intensity Objects (%),[5],27% and 13%
same,Population Membrane Permeable-Phenotype (%),[5],7% and 5%
same,Population Mitochondria Different-Phenotype (%),[5],29% and 10%
same,Population Mitotic Cells (%),[5],68% and 73%
same,Population Normal (%),[5],72% and 86%
same,Population Pyknosed Nuclei (%),[5],23% and 16%
same,Total Cell Count,[5],525 and 479
same,Population Fragmented Nuclei (%),[6],10%
same,Population Healthy Nuclei (%),[6],82% and 71%
same,Population Hoechst High Intensity Objects (%),[6],18% and 6%
same,Population Membrane Permeable-Phenotype (%),[6],8% and 4%
same,Population Mitotic Cells (%),[6],80% and 93%
same,Population Normal (%),[6],81% and 93%
same,Population Pyknosed Nuclei (%),[6],6% and 2%
same,Total Cell Count,[6],1000 and 2217
